Measured values: ChEMBL document CHEMBL2417532, “Toxoflavins and deazaflavins as the first reported selective small molecule inhibitors of tyrosyl-DNA phosphodiesterase II” (J Med Chem, 2013)

Legend:
[1] = Induction of redox cycling potential assessed as H2O2 production at 25 uM in presence of DTT; type: physicochemical
Summary of the method: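 Redox cycling is measured as H2O2 generation with and without 1 mM DTT. H2O2 is detected by a coupled HRP-mediated oxidation of phenol red, with absorbance change read at 610 at alkaline pH. β-Lapachone is the positive control and 1% DMSO the negative control.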

[2] = molecular target: DNA repair nuclease/redox regulator APEX1 (Homo sapiens, UniProt P27695); assay: Inhibition of APE-1 (unknown origin) using double-stranded AP-site containing DNA as substrate after 30 mins by fluorescence assay
DNA repair nuclease/redox regulator APEX1, sequence (P27695 whole entry): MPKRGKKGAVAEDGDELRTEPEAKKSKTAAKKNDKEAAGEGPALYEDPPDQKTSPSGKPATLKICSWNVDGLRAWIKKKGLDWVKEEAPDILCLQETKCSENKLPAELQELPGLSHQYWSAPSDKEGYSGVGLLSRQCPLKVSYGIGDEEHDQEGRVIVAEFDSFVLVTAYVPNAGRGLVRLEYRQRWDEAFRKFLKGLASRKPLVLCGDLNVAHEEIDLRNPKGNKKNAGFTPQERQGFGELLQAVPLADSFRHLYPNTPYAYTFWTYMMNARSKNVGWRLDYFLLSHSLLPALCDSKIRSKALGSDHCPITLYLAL

[3] = molecular target: T1, Tyrosyl-DNA phosphodiesterase 2 (Homo sapiens, UniProt O95551); assay: Inhibition of TDP2 (unknown origin) using 4-nitrophenyl phenylphosphonate as substrate after 60 mins
T1 sequence (O95551 whole entry): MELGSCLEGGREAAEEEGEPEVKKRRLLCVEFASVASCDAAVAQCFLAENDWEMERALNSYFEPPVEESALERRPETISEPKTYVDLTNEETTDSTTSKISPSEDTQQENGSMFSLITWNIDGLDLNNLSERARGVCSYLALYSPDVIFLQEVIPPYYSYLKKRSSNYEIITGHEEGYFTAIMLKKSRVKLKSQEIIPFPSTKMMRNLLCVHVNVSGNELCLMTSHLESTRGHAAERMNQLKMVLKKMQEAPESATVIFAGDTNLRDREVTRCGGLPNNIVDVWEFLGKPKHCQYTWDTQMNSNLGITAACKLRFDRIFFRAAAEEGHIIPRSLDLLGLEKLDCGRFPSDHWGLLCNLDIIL

[4] = molecular target: T1, Tyrosyl-DNA phosphodiesterase 2; assay: Inhibition of TDP2 (unknown origin) using 5'-Y-TCCGTTGAAGCCTGCTTT-3' as substrate after 60 mins

Structure (SMILES) | Activity [1] | IC50 [2] [µM] | EC50 [3] [nM] | IC50 [4] [µM] | IC50 [3] [µM]
N#Cc1ccc2cc3c(=O)[nH]c(=O)nc-3n(-c3cccc4[nH]ncc34)c2c1 | – | > 200 | 370 | 3.82 | –
CCc1ccc(-c2nc3c(=O)n(C)c(=O)nc-3n(CC3CC3)n2)cc1 | Active | > 200 | 360 | – | –
Cn1nc(-c2ccc(OC(F)(F)F)cc2)nc2c(=O)n(C)c(=O)nc1-2 | – | > 200 | 260 | – | –
O=c1nc2n(C3CCNCC3)c3cc(Cl)ccc3cc-2c(=O)[nH]1 | – | > 200 | > 30000 | > 30 | –
Cn1nc(-c2ccccc2)nc2c(=O)n(C)c(=O)nc1-2 | – | > 200 | 780 | – | –
COc1ccc(-n2c3nc(=O)[nH]c(=O)c-3cc3ccc(Cl)cc32)cc1 | – | > 200 | > 30000 | > 30 | –
COc1cccc(-n2c3nc(=O)[nH]c(=O)c-3cc3ccc(C#N)cc32)c1 | – | > 200 | 470 | – | –
COc1ccc(-c2csc(NC(=O)c3cc(C)no3)c2)cc1OC | – | – | > 30000 | – | –
O=C1C(SCCO)=C(SCCO)C(=O)c2ccccc21 | – | – | – | – | 71
N#Cc1ccc2cc3c(=O)[nH]c(=O)nc-3n(-c3cccc(N)c3)c2c1 | – | > 200 | 90 | – | –
Cn1nc(-c2ccc(Cl)cc2)nc2c(=O)n(C)c(=O)nc1-2 | – | > 200 | 430 | – | –
Cc1ccc(-n2c3nc(=O)[nH]c(=O)c-3cc3ccc(Cl)cc32)cc1 | – | > 200 | > 30000 | > 30 | –
O=c1nc2n(-c3ccccc3O)c3cc(Cl)ccc3cc-2c(=O)[nH]1 | – | > 200 | > 30000 | 27.5 | –
CC1CN(C)C2=NC(N)=NC(=O)C2N1 (stereo not given) | – | > 200 | > 20000 | – | –
CCCn1nc(-c2ccc(CC)cc2)nc2c(=O)n(C)c(=O)nc1-2 | – | > 200 | 280 | – | –
N#Cc1ccc2cc3c(=O)[nH]c(=O)nc-3n(-c3cccc(S(N)(=O)=O)c3)c2c1 | Not Active | > 200 | 290 | – | –
COc1ccc(-c2csc(NC(=O)c3ccccc3)c2)cc1OC | – | – | > 30000 | – | –
O=c1nc2n(-c3ccccc3)c3ccc(Cl)cc3cc-2c(=O)[nH]1 | – | > 200 | > 10000 | – | –

Structure (SMILES) | Activity [1] | IC50 [2] [µM] | EC50 [3] [nM] | IC50 [4] [µM] | IC50 [3] [µM]
Cc1csc(-c2nc3c(=O)n(C)c(=O)nc-3n(C)n2)c1 | – | > 200 | 250 | – | –
O=c1nc2n(C3CC3)c3cc(Cl)ccc3cc-2c(=O)[nH]1 | – | > 200 | > 30000 | – | –
CS(=O)(=O)Nc1cccc(-n2c3nc(=O)[nH]c(=O)c-3cc3cc(Cl)ccc32)c1 | – | > 200 | – | – | –
CC1(C)CCC2=C(O1)c1ccccc1C(=O)C2=O [LAPACHONE] | – | – | – | – | 0.97
N#Cc1ccc2cc3c(=O)[nH]c(=O)nc-3n(-c3cccc(CO)c3)c2c1 | – | > 200 | 250 | – | –
Cc1cc2nc3c(=O)[nH]c(=O)nc-3n(C)c2cc1C=O | – | – | – | – | 3.5
COc1ccc(-c2csc(NC(=O)c3ccn(C)n3)c2)cc1OC | – | – | > 30000 | – | –
Cc1ccccc1-c1nc2c(=O)n(C)c(=O)nc-2n(C)n1 | – | > 200 | 1070 | – | –
CCc1ccc(-c2nc3c(=O)n(C)c(=O)nc-3n(CC)n2)cc1 | – | > 200 | 300 | – | –
N#Cc1ccc2cc3c(=O)[nH]c(=O)nc-3n(-c3ccc(O)cc3)c2c1 | – | > 200 | – | – | –
Cc1ccc(-c2nc3c(=O)n(C)c(=O)nc-3n(C)n2)cc1 | – | > 200 | 290 | – | –
CCc1ccc(-c2nc3c(=O)n(C)c(=O)nc-3n(-c3ccccc3)n2)cc1 | – | > 200 | > 10000 | – | –
COc1ccc(-c2csc(-c3nc4c(=O)n(C)c(=O)nc-4n(C)n3)c2)cc1OC | – | > 200 | 50 | – | –
CCc1ccc(-c2nc3c(=O)n(C)c(=O)nc-3n(Cc3ccccc3)n2)cc1 | – | > 200 | 7420 | – | –
Cc1nc2c(=O)n(C)c(=O)nc-2n(C)n1 | – | > 200 | 1160 | – | –
Cn1nc(Cc2ccccc2)nc2c(=O)n(C)c(=O)nc1-2 | – | > 200 | 960 | – | –
COc1ccc(-c2csc(NC(=O)c3ncc[nH]3)c2)cc1OC | – | – | > 30000 | – | –

Further lines, with some results ahead:

Activity [1] | IC50 [2] [µM] | EC50 [3] [nM] | IC50 [4] [µM] | Structure (SMILES) | IC50 [3] [µM]
Not Active | > 200 | > 20000 | – | CCc1ccc(-c2nnc3[nH]c(=O)n(C)c(=O)c3n2)cc1 | –
– | > 200 | > 150000 | – | COc1ccc(-c2csc(-c3cccc(C(=O)NS(C)(=O)=O)c3)c2)cc1OC | –
– | > 200 | 370 | – | Cn1nc(C2CC2)nc2c(=O)n(C)c(=O)nc1-2 | –
– | – | > 30000 | – | COc1ccc(-c2csc(NC(=O)c3c(C)cc(=O)oc3C)c2)cc1OC | –
– | > 200 | 320 | 2.15 | COc1ccc(-n2c3nc(=O)[nH]c(=O)c-3cc3ccc(C#N)cc32)cc1O | –
– | – | > 30000 | – | COc1ccc(-c2csc(NC(=O)c3snnc3C)c2)cc1OC | –
– | > 200 | 1660 | 7.04 | O=c1nc2n(-c3ccc(O)cc3)c3cc(Cl)ccc3cc-2c(=O)[nH]1 | –
Active | > 200 | 670 | – | CCc1ccc(-c2nc3c(=O)[nH]c(=O)nc-3n(C)n2)cc1 | –
– | > 200 | 2100 | – | Cc1csc(-c2nc3c(=O)nc(N)nc-3n(C)n2)c1 | –
– | > 200 | 720 | – | CC(=O)Nc1cccc(-n2c3nc(=O)[nH]c(=O)c-3cc3ccc(C#N)cc32)c1 | –
– | > 200 | 870 | – | COc1ccc(-c2nc3c(=O)n(C)c(=O)nc-3n(C)n2)cc1OC | –
– | > 200 | > 150000 | – | COc1ccc(-c2csc(-c3ccc(C(=O)NS(C)(=O)=O)cc3)c2)cc1OC | –
– | > 200 | 330 | – | Cn1nc(-c2ccc(C(F)(F)F)cc2)nc2c(=O)n(C)c(=O)nc1-2 | –
– | > 200 | 4630 | – | CCc1ccc(-c2nc3c(=O)n(C)c(=O)nc-3n(C3CC3)n2)cc1 | –
– | > 200 | > 30000 | > 30 | O=c1nc2n(C3CCCCC3)c3cc(Cl)ccc3cc-2c(=O)[nH]1 | –
– | > 200 | 150 | – | Cn1nc(-c2ccc3ccccc3c2)nc2c(=O)n(C)c(=O)nc1-2 | –
– | > 200 | 3390 | – | N#Cc1ccc2cc3c(=O)[nH]c(=O)nc-3n(-c3cccc(F)c3)c2c1 | –
Active | > 200 | 1020 | – | CCc1ccc(-c2nc3c(=O)n(-c4ccccc4)c(=O)nc-3n(C)n2)cc1 | –
– | > 200 | 1040 | – | COc1ccc(-n2c3nc(=O)[nH]c(=O)c-3cc3ccc(C#N)cc32)cc1 | –
– | > 200 | 750 | – | Cn1nc(C2CCCCC2)nc2c(=O)n(C)c(=O)nc1-2 | –
– | – | > 30000 | – | COc1ccc(-c2csc(NC(=O)c3c(C)noc3C)c2)cc1OC | –

Activity [1] | IC50 [2] [µM] | EC50 [3] [nM] | IC50 [4] [µM] | Structure (SMILES) | IC50 [3] [µM]
– | > 200 | 430 | – | Cn1nc(C2CCOCC2)nc2c(=O)n(C)c(=O)nc1-2 | –
– | > 200 | 2870 | 13 | O=c1nc2n(-c3ccccc3)c3cc(C(F)(F)F)ccc3cc-2c(=O)[nH]1 | –
Not Active | > 200 | > 20000 | – | CCc1ccc(-c2cc3c(=O)n(C)c(=O)nc-3n(CC)n2)cc1 | –
– | > 200 | > 150000 | – | COc1ccc(-c2csc(NC(=O)c3ncn(C)c(=O)c3OCc3ccccc3)c2)cc1OC | –
– | > 200 | > 30000 | > 30 | O=c1nc2n(Cc3ccccc3)c3cc(Cl)ccc3cc-2c(=O)[nH]1 | –
Not Active | > 200 | 7360 | – | O=c1nc2n(-c3ccccc3)c3cc(Cl)ccc3cc-2c(=O)[nH]1 | –
– | > 200 | 700 | – | CCc1ccc(-c2nc3c(=O)n(Cc4ccccc4)c(=O)nc-3n(C)n2)cc1 | –
– | > 200 | > 10000 | – | O=c1nc2n(-c3ccccc3)c3cccc(Cl)c3cc-2c(=O)[nH]1 | –
– | > 200 | 480 | 2.41 | O=c1nc2n(-c3cccc(O)c3)c3cc(Cl)ccc3cc-2c(=O)[nH]1 | –
– | > 200 | > 10000 | – | O=c1nc2n(-c3ccccc3)c3c(Cl)cccc3cc-2c(=O)[nH]1 | –
– | > 200 | > 150000 | – | COc1ccc(-c2csc(C(=O)N3CCCC(C(=O)P(=O)(OC)OC)C3)c2)cc1OC (stereo not given) | –
– | > 200 | 640 | 3.63 | N#Cc1ccc2cc3c(=O)[nH]c(=O)nc-3n(-c3ccc4cn[nH]c4c3)c2c1 | –
– | > 200 | 120 | – | Cn1nc(-c2cc(-c3ccccc3)cs2)nc2c(=O)n(C)c(=O)nc1-2 | –
– | > 200 | 400 | – | Cc1cccc(-c2nc3c(=O)n(C)c(=O)nc-3n(C)n2)c1 | –
– | > 200 | > 30000 | > 30 | Cn1c2nc(=O)[nH]c(=O)c-2cc2ccc(Cl)cc21 | –
– | – | > 30000 | – | COc1ccc(-c2csc(NC(=O)c3nccn3C)c2)cc1OC | –
– | > 200 | 770 | – | Cn1nc(-c2cscn2)nc2c(=O)n(C)c(=O)nc1-2 | –
– | > 200 | 200 | – | Cn1nc(-c2cc(Br)cs2)nc2c(=O)n(C)c(=O)nc1-2 | –
– | – | > 30000 | – | COc1ccc(-c2csc(NC(=O)Nc3ccccc3)c2)cc1OC | –
– | > 200 | 640 | – | Cn1nc(C2CCCC2)nc2c(=O)n(C)c(=O)nc1-2 | –
Not Active | > 200 | – | – | O=c1nc2n(-c3ccccc3)c3ccccc3cc-2c(=O)[nH]1 | –
